Insulin prom inh: TRM-6 insulin promoter activity inhibition. TRM-6 cells (human fetal islet line), insulin promoter-eGFP reporter, imaging; reporter expression induced with tamoxifen. 0.9% of 130,000 active. inhibition, % at 2 µM;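 active = inhibition above the mean plus 3 SD, with well images judged a real hit on visual review, cut at about 60% in these data, passing the limit was not always enough; inconclusive = inhibition over the cutoff but images rejected on review; inactive = inhibition not above the cutoff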
Insulin prom up: MIN6 insulin promoter up-regulation | MIN6 insulin promoter-GFP reporter, high-content imaging; hits give high values | z-score at 5 µM | 0.3% of 190,000 active;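 active = z-score above 3 at 5 µM with at least 500 cells counted in the well; inconclusive = wells under 500 cells, flagged as cytotoxic or low count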
PERK inhibitor: human PERK inhibition, primary cell-based screen | AID 1416 | inhibition, % at 5.6 µM | CHO PERK-DD fusion, SEAP luminescence translation reporter | 0.17% of 220,000 active;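 active = inhibition above the mean inhibition of all tested compounds plus 3 SD, set separately per screening campaign, cut at about 2.9% in these data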;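 also: PERK kinase domain activated by AP20187 dimerizer at 100 nM; 0% = DMSO with dimerizer and 100% = rapamycin at 8.4 µM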
Target sequence (Q9NZJ5 whole entry, looked up, the tested form may be a part): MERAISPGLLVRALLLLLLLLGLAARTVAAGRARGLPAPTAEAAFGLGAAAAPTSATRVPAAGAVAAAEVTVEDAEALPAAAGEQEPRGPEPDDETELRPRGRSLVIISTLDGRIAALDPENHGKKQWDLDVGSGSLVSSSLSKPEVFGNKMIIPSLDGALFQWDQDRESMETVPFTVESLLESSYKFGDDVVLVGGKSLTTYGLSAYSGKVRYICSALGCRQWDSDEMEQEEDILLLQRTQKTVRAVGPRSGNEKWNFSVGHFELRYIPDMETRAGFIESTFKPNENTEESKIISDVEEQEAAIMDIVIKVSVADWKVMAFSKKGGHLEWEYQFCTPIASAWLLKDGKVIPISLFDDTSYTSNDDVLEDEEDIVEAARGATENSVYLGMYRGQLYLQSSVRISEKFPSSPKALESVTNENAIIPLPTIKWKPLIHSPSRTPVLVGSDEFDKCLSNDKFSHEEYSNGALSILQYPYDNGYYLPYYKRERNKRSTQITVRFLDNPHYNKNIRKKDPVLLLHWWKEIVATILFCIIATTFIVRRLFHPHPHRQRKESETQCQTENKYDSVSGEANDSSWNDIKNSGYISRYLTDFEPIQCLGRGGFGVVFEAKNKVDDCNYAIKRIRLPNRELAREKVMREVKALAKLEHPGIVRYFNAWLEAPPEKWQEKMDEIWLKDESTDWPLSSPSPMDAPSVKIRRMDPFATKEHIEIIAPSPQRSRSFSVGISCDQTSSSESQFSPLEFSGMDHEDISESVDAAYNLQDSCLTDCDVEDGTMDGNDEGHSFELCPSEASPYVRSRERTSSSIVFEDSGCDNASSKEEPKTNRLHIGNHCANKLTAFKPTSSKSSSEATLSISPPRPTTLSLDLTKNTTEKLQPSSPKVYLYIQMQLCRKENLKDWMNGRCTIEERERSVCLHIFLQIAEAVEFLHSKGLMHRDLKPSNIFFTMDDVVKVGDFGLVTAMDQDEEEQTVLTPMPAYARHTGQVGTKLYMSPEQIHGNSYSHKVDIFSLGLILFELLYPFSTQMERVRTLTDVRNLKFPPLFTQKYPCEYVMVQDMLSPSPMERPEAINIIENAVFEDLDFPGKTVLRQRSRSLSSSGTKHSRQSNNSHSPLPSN
Dynein transport: blocks dynein driven cargo transport along microtubules. z-score, hits read low. 3617.4 mouse cells, GR-EGFP nuclear translocation imaging; test concentration mostly 20 µM; stimulated with dexamethasone, 1 µM; hits give low values. 0.47% of 220,000 active;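 active = plate z-score of nuclear minus cytoplasmic receptor signal below a set negative limit, without overly bright fluorescence or cell loss, cut at about -3.5 in these data, passing the limit was not always enough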;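 also: z-score of nuclear minus cytoplasmic ring GR-EGFP intensity difference per well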
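Medium: Induction medium lacking tetracycline, stripped serum | Probe or stimulus: 1.0 µM final dexamethasone stimulus | Schedule: 48 h induction, then 1 h compound, then 30 min agonist, 37 °C | Signal: Automated 10x imaging of fixed Hoechst-stained cells | Evaluation: Per-cell GR-EGFP intensity, nucleus versus surrounding cytoplasmic ring, well-averaged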
Autophagy mod: alters autophagy in cells; 0.98% of 190,000 active; AID 463193; MEF GFP-LC3 puncta imaging; test concentration mostly 10 µM; calls only at 10 µM (by protocol);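 active = percentage of spot-positive cells more than 3 SD above its plate mean, without a fluorescence outlier flag or 80% toxicity; inconclusive = no clear call, values can overlap the other calls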;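 also: spot-positive cell cutoff set from DMSO-treated cells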
An asterisk follows results filed as active; i = inactive; ? = inconclusive; . = not tested or not shown; + = active, no number. Rows were chosen to be rich in hits. Some 2.1% of all compounds tested hit in one or more screens of this group.

SMILES	Insulin prom inh	Insulin prom up	PERK inhibitor	Dynein transport	Autophagy mod
COc1ccc(C2C(C(=O)N3CCN(c4ccccc4)CC3)c3ccccc3C(=O)N2C)cc1 (stereo not given)	7.5	-0.02	-1.4	-0.208	i
CCn1ccnc1CN(C)Cc1cn[nH]c1-c1ccc(OC)c(F)c1	.	0.3	0.9	-0.445	i
Cc1ccccc1C(=O)NC1CCN(C(=O)N2CCOCC2)CC1	75.0*	.	0.1	-0.269	i
FC(F)(F)c1ccc2c(c1)N1CCCC1CN2 (stereo not given)	.	0.91	0.6	1.4	+
CC(c1ccccc1)N1CCc2[nH]c(=S)[nH]c(=O)c2C1 (stereo not given)	90.9*	-1.42	1.0	1.78	i
CN1C(=O)/C(=C/C=C2\SCCN2C)N(C)C1=S	88.9*	-0.38	1.5	-0.22	i
CC(NC(=O)c1ccco1)c1cccc2ccccc12 (stereo not given)	-77.4	.	0.6	-0.861	i
CCN1CCN(CC(=O)Nc2c(C(=O)OC)[nH]c3cccc(Cl)c23)CC1	78.6*	0.36	1.5	-0.269	i
CC1=C/C(=N\OS(=O)(=O)c2ccccc2)C(C)=CC1=O	-170.3	?	-3.2	-3.38	i
Cn1cc([N+](=O)[O-])c(C(=O)NCc2ccco2)n1	7.7	0.6	3.8*	0.729	i
CC(C)c1ccc2c(c1)[C@H]1OCC[C@H]1[C@@H](c1cccs1)N2	-10.0	-0.37	0.7	-0.328	+
Cc1ccccc1CCN(C(=O)Cn1nnc2ccccc21)C(C(=O)NCC1CCCO1)c1nc2ccccc2n1C (stereo not given)	-33.3	0.23	0.7	-0.663	i
COc1ccc(CCc2nc(C)ccc2O)cc1	88.6*	0.2	-0.2	0.299	i
O=C(CN1C(=O)NC2(CCCC2)C1=O)N1CCc2ccccc2C1	.	1	0.1	0.111	i
CNC(=S)N(CCc1ccccc1)Cc1cc2cc(OC)c(OC)cc2[nH]c1=O	62.5*	-0.03	-0.7	3.4	i
Cc1nc2ccccc2c(=O)n1/N=C/c1ccccn1	.	-0.64	3.0*	-0.238	i
O=C(NCCc1ccc(F)cc1)c1cc(=O)c2ccccc2o1	.	-0.15	-0.7	-0.198	i
Cc1ccc(NC(=O)CN(C)C(=O)c2cc3ccccc3o2)cc1	.	-0.24	1.1	0.586	i
COc1cc2c(cc1OC)C(C)=NC1(CCCCC1)C2	.	-0.4	1.1	-0.786	.
Cc1ccc(S(=O)(=O)Nc2ccc(O)c(Sc3ncn[nH]3)c2)cc1	27.8	0.46	0.3	-0.0386	i
CCN(CCCNC(=O)CCCOc1cc(=O)n(C)c2ccccc12)Cc1ccccc1	0.0	1.41	-0.2	-1.01	i
Cc1ccc(NC(=S)NC(NC(=O)c2ccccc2C)C(Cl)(Cl)Cl)c(C)c1 (stereo not given)	2.9	0.27	-0.1	1.37	i
O=S(=O)(c1ccccc1)c1ncc(C(F)(F)F)cc1O	-23.1	0.12	0.5	-0.387	i
O=C(Nc1ccc([N+](=O)[O-])cc1)c1cc(-c2ccccn2)nc2c(Cl)cccc12	.	-0.08	-0.1	-0.485	+
Cc1[nH]n2c(=O)c3c(nc2c1-c1ccccc1)CCC3	83.3*	0.44	0.0	1.11	i
SMILES	Insulin prom inh	Insulin prom up	PERK inhibitor	Dynein transport	Autophagy mod
C/C(=N\OCC(=O)NC12CC3CC(CC(C3)C1)C2)c1cc2ccccc2o1	.	0.28	0.9	0.189	i
COc1cc(OC)cc(C(=O)Nc2cccc(C(C)=O)c2)c1	25.0	3.53*	-0.9	-0.0846	i
COCCN1C=C(C(=O)OC)C(c2ccc(OC)c(OC)c2)C(C(=O)OC)=C1	70.6*	1.14	0.5	0.475	i
COc1ccc(/C=N/NC(=O)Cc2n[nH]c(=O)[nH]c2=O)cc1	.	.	3.0*	1.34	.
O=C(Cn1cnc([N+](=O)[O-])n1)N/N=C/c1ccccc1O	42.9	.	3.4*	0.183	i
CCOC(=O)c1cn(-c2ccc(F)c(F)c2)c2c(F)c(F)c(F)c(F)c2c1=O	.	1.39	0.7	0.449	i
Cc1cc(NC(=O)c2ccccc2)nc2c1c(=O)oc1ccccc12	2.7	0.15	1.5	-0.464	i
N/C(=N\NC(=O)c1cccs1)c1cc2cc(Cl)ccc2oc1=O	.	-0.24	0.0	-0.688	.
Cc1cc(Nc2ccccc2)nc(NCc2ccccc2)n1	.	-5.02	-0.5	-0.657	i
COc1ccc(-c2nc(SCC(=O)NCc3ccco3)c(-c3ccccc3)[nH]2)cc1OC	72.4*	0.8	-1.3	-0.263	i
Cc1nc2ccccn2c1C(=O)/C=C/c1cccc([N+](=O)[O-])c1	.	-0.21	-0.7	-2.51	+
CCOc1ccc(CCNC(=O)CN2CCN(Cc3ccccc3C)C2=O)cc1OCC	.	1.59	-0.2	1.17	i
CCCCn1c(-c2ccccc2)nc2c(=O)n(C)c(=O)[nH]c21	33.3	0.64	1.2	0.103	i
CCCn1c(N)c(C(=O)CSc2nc(C)cs2)c(=O)[nH]c1=O	76.9*	-0.39	-0.6	-0.363	i
COC(=O)c1scc(C)c1NC(=O)Nc1ccccc1	-13.3	-0.19	0.3	-0.8	i
Cc1ccccc1CSc1nnc(-c2cnccn2)n1C	.	0.55	-1.0	-1.19	.
CCC(C)NC(=O)c1cn(CC)c2ccc(S(=O)(=O)N(C)C)cc2c1=O (stereo not given)	.	-1.2	-0.2	-0.464	.
Cn1c(N)c(C(=O)CCl)c(=O)n(Cc2ccccc2)c1=O	18.2	0.02	0.3	-5.95*	i
O=C(c1ccccc1)c1ccc(OCCCCN2CCCCC2)cc1	-62.1	-0.95	-0.8	-0.49	i
N#C/C(=C/c1ccc(Sc2nc3ccccc3[nH]2)o1)c1cccc(F)c1	72.2*	2.09	-1.6	3.22	i
COc1cccc(/C=N/NC(=S)Nc2cccc(S(=O)(=O)N(C)C)c2)c1	.	-0.12	-1.8	-0.389	.
CCC(=O)NCCc1cc2ccc(C)cc2[nH]c1=O	20.0	1.74	3.3*	-0.291	i
Oc1ccc(Nc2nc3ccccc3nc2Nc2ccc(O)cc2)cc1	-256.5	-0.35	-1.2	-3.35	+
Nc1ccc(C(=O)N/N=C\C=C\c2ccc([N+](=O)[O-])cc2)cc1	.	-0.7	0.4	0.857	+
CSC(=O)CC(=O)NC(=O)c1ccccc1	-50.0	-0.5	0.7	-0.488	i
SMILES	Insulin prom inh	Insulin prom up	PERK inhibitor	Dynein transport	Autophagy mod
Cn1c(C(=O)c2ccccc2[N+](=O)[O-])nc2ccccc21	80.0*	1.09	0.7	3.03	i
Cc1ccc(NC(=S)N(CCCN2CCCC2)Cc2cccn2Cc2ccc(Cl)cc2)cc1C	-64.3	0.17	-0.5	-1.19	i
CCc1nnc(NC(=O)c2ccc(Cl)c(S(=O)(=O)N3CCc4ccccc43)c2)s1	.	-0.29	-0.3	0.373	i
CC1CN(Cc2nc3c(c(=O)n(C)c(=O)n3C)n2CCc2ccccc2)CC(C)O1 (stereo not given)	75.7*	.	-0.9	-0.756	i
CS/C(=N\S(=O)(=O)c1cccs1)NC(=O)CSc1nc2ccccc2s1	3.2	-0.08	1.1	0.148	i
CCOc1ccnc(OCC)c1Br	78.6*	0.72	-0.4	0.676	i
Cc1ccc(S(=O)(=O)Nc2cccc3cccnc23)cc1	12.3	-0.14	-0.7	0.466	+
Cc1cc(C)c(NS(=O)(=O)c2ccc(NC(=O)/C=C/C(=O)O)cc2)c(C)c1	13.8	-0.18	0.5	0.336	i
Cc1ccc(NC(=S)N(CCN2CCOCC2)Cc2cc3cc4c(cc3[nH]c2=O)OCO4)cc1	.	-0.35	1.4	-0.477	i
CCOC(=O)c1cccnc1NC(=O)c1ccccc1	.	-0.18	1.0	-1.45	i

Source: PubChem
